Reference: publication PMC5383082 (International Journal of Nanomedicine, 2017)

How the values were obtained:
[1] = tested on: HeLa cells; assay: Apoptosis assay; type: cell-based; details: 3 μg/mL DOX
Summary of the method: (§1)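 HeLa or KB cells were seeded at 4×10^5 per well, cultured 24 h, then exposed to conjugates at 3 μg/mL DOX for 24 h at 37°C. For receptor blocking, 1 mM free folate was added before the drug. Trypsinized and floating cells were pooled and stained with annexin V-FITC/PI. 20,000 cells per sample were analysed by flow cytometry, with FSC/SSC gating to exclude debris. Q2 was scored as late and Q4 as early apoptosis. Mean ± SD, three independent experiments.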

[2] = tested on: KB cells; assay: Cellular uptake; type: cell-based
Summary of the method: (§2)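 Cells were grown 48 h in folate-free RPMI 1640, then given conjugates at 5 μg/mL DOX for 1 h at 37°C. For blocking, 1 mM free folate was added before the conjugates. For microscopy, monolayers were rinsed 3× with PBS, fixed in 4% paraformaldehyde for 15 min and imaged by fluorescence at equal exposure. For flow cytometry, 3×10^5 trypsinized cells per tube received the same treatment and were rinsed before reading.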

[3] = tested on: HeLa cells; assay: MTT cytotoxicity assay; type: cell-based
Summary of the method: (§3)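 Cells kept in folate-free medium were seeded at 5×10^3 per well and grown 24 h. They were then exposed for 2 h at 37°C to serial dilutions of 1.56–25.00 μg/mL DOX equivalent, followed by 72 h in drug-free DMEM. MTT (5 mg/mL stock) was added for 4 h, formazan was dissolved in DMSO and absorbance read at 490 nm. Five parallel experiments; mean ± SD.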

[4] = tested on: HeLa cells; assay: Cellular uptake; type: cell-based
Summary of the method: as §2

[5] = tested on: KB cells; assay: Apoptosis assay; type: cell-based; details: 3 μg/mL DOX
Summary of the method: as §1

[6] = tested on: KB cells; assay: MTT cytotoxicity assay; type: cell-based
Summary of the method: as §3

[7] = Pharmacokinetic analysis of plasma DOX after intravenous injection; type: in vivo; details: Kunming mice, i.v. 5 mg/kg DOX, noncompartmental
[8] = Tissue distribution of DOX after intravenous injection; type: in vivo; details: mice, i.v. 5 mg/kg, compared with free DOX
Summary of the method: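 Male Kunming mice (~25 g, 6–8 weeks) received 5 mg/kg DOX equivalent intravenously. Heart, liver, spleen and kidney were collected at 30 min and 3 h. Tissue was homogenized in ethanol/HCl/water and centrifuged at 12,000 rpm for 15 min. DOX in the supernatant was measured by fluorescence spectrophotometry. n=4; mean ± SD.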

[9] = tested on: Subcutaneous KB tumors; assay: KB xenograft tumor mouse model; type: in vivo, BALB/c nude mice; details: KB xenograft nude mice, single i.v. dose 8 mg/kg DOX
Summary of the method: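 Female BALB/c nude mice (6–8 weeks, 16–18 g) were inoculated subcutaneously in the front armpit with 2.5×10^6 KB cells. Once tumors were established, mice got a single tail-vein injection of 8 mg/kg DOX equivalent; saline served as control. Tumors were measured every 4 days, with volume = length × width² × 0.52. Body weight was recorded every 4 days and survival was followed. n=6 per group; mean ± SD.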

[10] = 2 h drug incubation then 72 h culture, DOX concentration, mean ± SD

folate-polyethylene glycol-immunoglobulin G-doxorubicin [FA-PEG-IgG-DOX]
proapoptotic effect after pretreatment with 1 mM folate [1]: significantly diminished
fluorescence intensity (microscopy) ([2]; 5 μg/mL DOX, 1 h, 37°C): apparently higher than IgG-DOX
uptake after 1 mM folate pretreatment (microscopy) ([2]; 1 mM folate pretreatment): could be blocked
IC50 as fraction of that of IgG-DOX [3]: about 1/8
antitumor activity, times higher than IgG-DOX [3]: at least 8 times
IC50 [3, 10]: 3.22 ± 0.9 µg/mL
fluorescence intensity (microscopy) ([4]; 5 μg/mL DOX, 1 h, 37°C): apparently higher than IgG-DOX
uptake after 1 mM folate pretreatment (microscopy) ([4]; 1 mM folate pretreatment): could be blocked
proapoptotic effect after pretreatment with 1 mM folate [5]: significantly diminished
IC50 as fraction of that of IgG-DOX [6]: about 1/12
antitumor activity, times higher than IgG-DOX [6]: at least 8 times
IC50 [6, 10]: 1.78 ± 0.4 µg/mL
AUC(0–∞) [7]: 992.943 μg/mL⋅h
CLz [7]: 0.19 mL/day/kg
Cmax [7]: 225.275 ng/mL
Vz [7]: 0.070 L/kg
DOX concentration in the heart [8]: at the same level with that following free DOX injection
body weight change [9]: minor body weight reduction
survival of treated mice [9]: prolonged the survival of treated mice compared with DOX
tumor growth from day 12 to day 25 [9]: maintained a very low growth rate
average tumor size at day 25 after injection ([9]; day 25): 553 mm^3
